Measurements taken from ChEMBL document CHEMBL4765343, “Design and synthesis of novel SCM-198 analogs as cardioprotective agents: Structure-activity relationship studies and biological evaluations” (Eur J Med Chem, 2020).
The source made the active and inactive calls. The rule behind the calls is not given here.

Key:
[1] = system: H9c2; experiment: Antioxidant activity in rat H9c2 cells assessed as protection against H2O2-induced hypoxic injury by measuring cell viability at 1 uM preincubated for 4 hrs followed by H2O2 stimulation for 1 hr by MTT assay relative to control; format: functional
Procedure, shortened: (§1)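 H9c2 cells at 1 × 10^5 cells/mL, 100 μL per well in triplicate, left 18 h. Compound diluted in DMSO; DMSO alone as negative control. 4 h pretreatment, then 400 nM H2O2 for 1 h. Medium removed and MTT added for 2-4 h, formazan dissolved in DMSO, absorbance at 570 nm. Medium-only wells gave the blank.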

[2] = system: H9c2; experiment: Antioxidant activity in rat H9c2 cells assessed as protection against H2O2-induced hypoxic injury by measuring cell viability at 10 uM preincubated for 4 hrs followed by H2O2 stimulation for 1 hr by MTT assay relative to control; format: functional; procedure, shortened: as §1
[3] = system: H9c2; experiment: Antioxidant activity in rat H9c2 cells assessed as protection against H2O2-induced hypoxic injury by measuring cell viability preincubated for 4 hrs followed by H2O2 stimulation for 1 hr by MTT assay relative to control; format: functional; settings: time 5 hrs, read-out: ED50 (the source's name)
Procedure, shortened: (§2)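 ED50 taken from log dose against % viability. Viability also reported at the EC50 concentration. Means ± SEM from three independent experiments.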

[4] = system: H9c2; experiment: Cytoprotective activity against H2O2-induced injury in rat H9c2 cells assessed as reduction in LDH release at 10 uM preincubated for 4 hrs followed by H2O2 stimulation for 1 hr by LDH assay; format: functional, cell-based; settings: time 5.0 hrs
Procedure, shortened: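 Cells at 5 × 10^4 per well in triplicate, 18 h, then 4 h compound and 1 h H2O2. Model wells had H2O2 without compound; controls had DMSO. 50 μL medium mixed with 2X LDH assay buffer, kept in the dark at 22-25 °C for 10-30 min, read at 490-520 nm. Activity blank-subtracted, normalised to BCA protein of the lysed cells, and expressed relative to model wells.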

[5] = system: H9c2; experiment: Antioxidant activity in rat H9c2 cells assessed as protection against H2O2-induced hypoxic injury by measuring cell viability at ED50 concentration preincubated for 4 hrs followed by H2O2 stimulation for 1 hr by MTT assay relative to control; format: functional; settings: time 5 hrs; procedure, shortened: as §2
[6] = system: H9c2; experiment: Antiapoptotic activity in rat H9c2 cells assessed as restoration of H2O2-induced bcl-2 downregulation at 10 uM preincubated for 4 hrs followed by H2O2 stimulation for 1 hr by Western blotting analysis; format: functional, cell-based; settings: time 5.0 hrs
Procedure, shortened: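 Serum-starved (12 h) H9c2 cells were pretreated 4 h, then exposed to 500 nM H2O2 in DMEM for 1 h. Lysis on ice with protease/phosphatase inhibitors, then 13,000 g at 4 °C for 15 min. 20 μg protein run on 8-12% SDS-PAGE and blotted to PVDF. Probed overnight at 4 °C for caspase-3, pro-caspase-3, Bcl-2 and GAPDH, with chemiluminescent detection.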

N=C(N)NCCCCOC(=O)c1ccc(C(F)(F)F)cc1 was tested, and the Activity [1] was 54.2% and the Activity [2] was 51.7%.

Molecule COc1cc(C(=O)OCCCNC(=N)N)cc(OC)c1O has an Activity [1] of 50.1% and an Activity [2] of 55.2%.

Work on COc1cc(C(=O)OCCCN(C)C)cc(OC)c1O yielded an Activity [1] of 55.2% and an Activity [2] of 61.7%.

With N=C(N)NCCCCO the Activity [1] was 46.8% and the Activity [2] was 51.4%.

Work on N=C(N)NCCCCOC(=O)C1CCCCC1 yielded an Activity [1] of 52.4% and an Activity [2] of 58.8%.

Work on N=C(N)NCCCCOC(=O)c1ccc2[nH]ccc2c1 yielded an Activity [1] of 51.8% and an Activity [2] of 58.9%.

COc1cc(/C=C/C(=O)OCCCCNC(=N)N)cc(OC)c1OC showed an Activity [1] of 55.4% and an Activity [2] of 61.4%.

COc1cc(C(=O)OCCCCNC(=N)N)ccc1OC(C)=O showed an Activity [1] of 63.4% and an Activity [2] of 56.4%.

For COc1ccc(OC)c(C(=O)OCCCCNC(=N)N)c1, the Activity [1] was 53.3% and the Activity [2] was 57.7%.

Molecule COc1cc(C(=O)OCCNC(=N)N)cc(OC)c1O has an Activity [1] of 53.6% and an Activity [2] of 61.9%.

With CC(=O)Oc1ccccc1C(=O)OCCCCNC(=N)N the Activity [1] was 57.8% and the Activity [2] was 58.3%.

Molecule CC(=O)Oc1cccc(C(=O)OCCCCNC(=N)N)c1 has an Activity [1] of 59.7% and an Activity [2] of 62.8%.

Work on COc1cc(C(=O)OCCCCCCNC(=N)N)cc(OC)c1O yielded an Activity [1] of 53.4% and an Activity [2] of 58.9%.

Molecule COc1cc(C(=O)OCCN(C)C)cc(OC)c1O has an Activity [1] of 47.8% and an Activity [2] of 48.5%.

For COc1cc(C(=O)OCC2CCN(C(=N)N)CC2)cc(OC)c1O, the Activity [1] was 56.2% and the Activity [2] was 61%.

Molecule COc1cc(C(=O)OCCCCNC(=N)N)cc(OC)c1OC has an Activity [1] of 54.1% and an Activity [2] of 53.3%.

Work on COc1cc(C(=O)OCCCCCNC(=N)N)cc(OC)c1O yielded an Activity [1] of 58.9% and an Activity [2] of 50.1%.

In the case of COc1cc(C(=O)OCCN2CCOCC2)cc(OC)c1O, the Activity [1] is reported as 52.3% and the Activity [2] is reported as 50.5%.

N=C(N)NCCCCOC(=O)c1c(F)cc(F)cc1F was tested, and the Activity [1] was 69.6% and the Activity [2] was 60.7%.

With CC(=O)Oc1ccc(C(=O)OCCCCNC(=N)N)cc1 the Activity [1] was 57.8% and the Activity [2] was 52.7%.

For N=C(N)NCCCCOC(=O)c1ccc([N+](=O)[O-])cc1, the Activity [1] was 67.7% and the Activity [2] was 59.6%.

For N=C(N)NCCCCOC(=O)c1ccco1, the Activity [1] was 51.1% and the Activity [2] was 53.2%.

For COc1cc(C(=O)OCC2CCN(C(=N)N)CC2)cc(OC)c1OC(C)=O, the Activity [1] was 42.7% and the Activity [2] was 47%.

COc1ccc(C(=O)OCCCCNC(=N)N)cc1 gave an Activity [1] of 61.2% and an Activity [2] of 58.6%.

COc1ccc(C(=O)OCCCCNC(=N)N)c(OC)c1OC gave an Activity [1] of 49.2% and an Activity [2] of 57.8%.

For Cc1cccc(C(=O)OCCCCNC(=N)N)c1, the EC50 [3] was 156 nM, the Activity [4] was “inactive” and the Activity [5] was 57.4%. It also gave an Activity [1] of 64.4% and an Activity [2] of 65.8%.

Work on COc1cc(C(=O)OCCOCCNC(=N)N)cc(OC)c1O yielded an EC50 [3] of 151 nM, an Activity [5] of 58.8% and an Activity [1] of 63.4%. The Activity [2] was 69.8% and the Activity [6] was “inactive”.

N=C(N)NCCCCOC(=O)C12CC3CC(CC(C3)C1)C2 gave an Activity [1] of 58.2% and an Activity [2] of 56.8%.

CCN(CC)CCOC(=O)c1cc(OC)c(O)c(OC)c1 was tested, and the EC50 [3] was 207 nM, the Activity [5] was 51.7% and the Activity [1] was 61.1%. For the same molecule, the Activity [2] was 66.8%.

Molecule COc1cc(C(=O)OCCCCN)cc(OC)c1O has an Activity [1] of 56.3% and an Activity [2] of 56.2%.

COc1cc(OC)c(C(=O)OCCCCNC(=N)N)c(OC)c1 gave an Activity [1] of 55.2% and an Activity [2] of 53.4%.

Molecule COc1cc(C(=O)OCCCCNC(=N)N)cc(OC)c1OC(C)=O has an Activity [1] of 52.3% and an Activity [2] of 55.2%.

Molecule COc1cc(C(=O)OC(C)CNC(=N)N)cc(OC)c1O (stereo unspecified) has an Activity [1] of 52.2% and an Activity [2] of 54.2%.

For N=C(N)NCCCCOC(=O)c1ccncc1, the Activity [1] was 54% and the Activity [2] was 53.2%.
